The values below come from ChEMBL document CHEMBL3352384, “Synthesis and biological activity of new salicylanilide N,N-disubstituted carbamates and thiocarbamates” (Bioorg Med Chem, 2014).

≈ marks a conversion by molar mass, not a printed value. Where only a bound is given, the exact number is not on record here.

For data set [1], the system named is Mycobacterium avium. The experiment in a line: Antimycobacterial activity against Isoniazid, rifampicin, ofloxacin and ethambutol-resistant Mycobacterium avium 330/88 assessed as complete growth inhibition after 14 days. The data set is classed as functional. Particulars: 330/88, 336 h. The gist of the method: (§1)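 M. tuberculosis 331/88 (H37Rv) inoculum diluted 10-3, M. avium 330/88 diluted 10-5. MIC is the lowest concentration giving complete growth inhibition. Isoniazid and p-aminosalicylic acid as references. Quadruplicate, repeated twice.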

In data set [2] the test system is HepG2. As to the kind of experiment: Cytotoxicity against human HepG2 cells assessed as reduction in cell viability after 24 hrs by MTS assay. It is filed as cell-based. The conditions noted are these: HepG2, 24 h. The method, boiled down:
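HepG2 hepatocellular carcinoma cells (passage 3–4) were grown in Eagle's MEM with 10% FBS, 1% L-glutamine and non-essential amino acids. Compounds were added from DMSO at eight concentrations in triplicate, with 10% DMSO as the 0% viability control. Viability was read by tetrazolium salt reduction (CellTiter 96 AQueous One). IC50 is the concentration reducing viability to 50% of control.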

Data set [3] can be described thus: Selectivity index, ratio of IC50 for human HepG2 cells to MIC for atypical mycobacteria. The method, boiled down:
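Selectivity index = HepG2 IC50 / MIC. HepG2 cells (passage 3–4) grown in Eagle's MEM with 10% FBS, L-glutamine and non-essential amino acids. Compounds added from DMSO, eight concentrations in triplicate, tetrazolium-reduction colorimetric read-out. IC50 is the concentration reducing viability to 50% of control; 10% DMSO as 0% viability.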

In data set [4] the test system is Mycobacterium kansasii. As to the kind of experiment: Antimycobacterial activity against Mycobacterium kansasii 235/80 assessed as complete growth inhibition after 21 days. The data set is classed as functional. The conditions noted are these: 235/80, 504 h. The gist of the method:
(§2)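 Dilutions of M. kansasii inoculum were 10-4 for strain 235/80 and 10-5 for clinical isolate 6509/96. MIC was the lowest concentration giving complete growth inhibition, run in quadruplicate and repeated twice.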

Data set [5] has as its system Mycobacterium kansasii. The experiment in a line: Antimycobacterial activity against Mycobacterium kansasii 235/80 assessed as complete growth inhibition after 7 days. It is filed as functional. Particulars: 235/80, 168 h. The gist of the method: as §2
Data set [6] is described as follows: Selectivity index, ratio of IC50 for human HepG2 cells to MIC for Mycobacterium tuberculosis H37Rv. Particulars: read-out: Selectivity Index. It is filed as toxicity, cell-based. The gist of the method:
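Selectivity index = HepG2 IC50 / MIC. HepG2 cells (passage 3–4) grown in Eagle's MEM with 10% FBS, L-glutamine and non-essential amino acids. Compounds added from DMSO, eight concentrations in triplicate, tetrazolium-reduction colorimetric read-out.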

In data set [7] the test system is Mycobacterium kansasii. The experiment in a line: Antimycobacterial activity against Mycobacterium kansasii 235/80 assessed as complete growth inhibition after 14 days. It is filed as functional. The conditions noted are these: 235/80, 336 h. The gist of the method:
as §2

The subject of data set [8] is Mycobacterium tuberculosis. The experiment in a line: Antimycobacterial activity against Mycobacterium tuberculosis H37Rv 331/88 assessed as complete growth inhibition after 14 days. It is filed as functional. Particulars: H37Rv 331/88, 336 h. The gist of the method: as §1
Data set [9] deals with Mycobacterium kansasii. As to the kind of experiment: Antimycobacterial activity against clinical isolate Mycobacterium kansasii 6509/96 assessed as complete growth inhibition after 14 days. The conditions noted are these: 6509/96, 336 h. The data set is classed as functional. The gist of the method: as §2
Data set [10] can be described thus: Inhibition of Mycobacterium tuberculosis H37Rv isocitrate lyase assessed as glyoxylate phenyl hydrazone formation at 10 uM.
In data set [11] the test system is Mycobacterium tuberculosis. As to the kind of experiment: Antimycobacterial activity against Mycobacterium tuberculosis H37Rv 331/88 assessed as complete growth inhibition after 21 days. It is filed as functional. The conditions noted are these: H37Rv 331/88, 504 h. The method, boiled down:
as §1

The subject of data set [12] is Mycobacterium kansasii. The experiment in a line: Antimycobacterial activity against clinical isolate Mycobacterium kansasii 6509/96 assessed as complete growth inhibition after 7 days. It is filed as functional. The conditions noted are these: 6509/96, 168 h. The method, boiled down: as §2
The test system of data set [13] is Mycobacterium kansasii. The experiment in a line: Antimycobacterial activity against clinical isolate Mycobacterium kansasii 6509/96 assessed as complete growth inhibition after 21 days. It is filed as functional. The conditions noted are these: 6509/96, 504 h. The method, boiled down: as §2
The subject of data set [14] is Mycobacterium avium. The experiment in a line: Antimycobacterial activity against Isoniazid, rifampicin, ofloxacin and ethambutol-resistant Mycobacterium avium 330/88 assessed as complete growth inhibition after 21 days. The conditions noted are these: 330/88, 504 h. The data set is classed as functional. The gist of the method:
as §1

`CN(C)C(=O)Oc1ccccc1C(=O)Nc1ccccc1`: the minimal inhibitory concentration (MIC) in [1], in [4], in data set [5], in data set [7], in data set [8] and in data set [9] was 1000 µM (≈ 284 µg/mL) in each case. Further, the MIC in [11], in data set [12], in [13] and in data set [14] was 1000 µM (≈ 284 µg/mL) in each case. Also, in data set [2], the half-maximal inhibitory concentration (IC50) came to 5990 µM. The “Selectivity Index” value in data set [3] was determined as 6. For the same compound, in data set [6], the selectivity ratio came to 6. For the same compound, in data set [10], the inhibition stood at 10%.

As to `O=C(Nc1ccc(C(F)(F)F)cc1)c1cc(Cl)ccc1O`, the MIC is 4 µM (≈ 1.26 µg/mL) in [1]; 4 µM (≈ 1.26 µg/mL) in data set [4]; 2 µM (≈ 0.631 µg/mL) in [5]; 4 µM (≈ 1.26 µg/mL) in data set [7]; 1 µM (≈ 0.316 µg/mL) in data set [8]; 4 µM (≈ 1.26 µg/mL) in data set [9]. Besides, the minimal inhibitory concentration (MIC) stood at 2 µM (≈ 0.631 µg/mL) in [11], 2 µM (≈ 0.631 µg/mL) in [12], 4 µM (≈ 1.26 µg/mL) in data set [13] and 8 µM (≈ 2.53 µg/mL) in [14]. Also, the IC50 in [2] stood at 0.36 µM. Besides, the inhibition in [10] was found to be 6%.

For the compound `CN(C(=O)Oc1ccc(Cl)cc1C(=O)Nc1ccc(C(F)(F)F)cc1)c1ccccc1`, the MIC in [1] worked out at 250 µM (≈ 112 µg/mL); in [4] it was 125 µM (≈ 56.1 µg/mL); in data set [5] it was 125 µM (≈ 56.1 µg/mL); in data set [7], 125 µM (≈ 56.1 µg/mL); in [8] it was 125 µM (≈ 56.1 µg/mL); in data set [9] it was 125 µM (≈ 56.1 µg/mL). The MIC in data set [11] was found to be 125 µM (≈ 56.1 µg/mL); in [12], 125 µM (≈ 56.1 µg/mL); in [13] it was 125 µM (≈ 56.1 µg/mL); in data set [14] it was 250 µM (≈ 112 µg/mL). Further, the IC50 in data set [2] is above 100 µM. In data set [10], the inhibition came out at 16%.

As to `O=C(Nc1ccc(C(F)(F)F)cc1)c1cc(Cl)ccc1OC(=O)N(c1ccccc1)c1ccccc1`, the minimum inhibitory concentration (MIC) amounted to 250 µM (≈ 128 µg/mL) in data set [1]; 125 µM (≈ 63.9 µg/mL) in [4]; 125 µM (≈ 63.9 µg/mL) in [5]; 125 µM (≈ 63.9 µg/mL) in data set [7]; 125 µM (≈ 63.9 µg/mL) in data set [8]; 125 µM (≈ 63.9 µg/mL) in data set [9]. The MIC in data set [11] was determined as 125 µM (≈ 63.9 µg/mL); in data set [12], 125 µM (≈ 63.9 µg/mL); in [13] it was 125 µM (≈ 63.9 µg/mL); in [14], 250 µM (≈ 128 µg/mL). Moreover, the 50% inhibitory concentration (IC50) in [2] is above 100 µM. For the same compound, the inhibition in data set [10] is 21%.

With `O=C(O)CC[N+](=O)[O-]`, the MIC in data set [1], in data set [4], in data set [5], in [7], in data set [9] and in data set [11] was above 1000 µM in each case. Also, the minimal inhibitory concentration (MIC) in data set [12], in data set [13] and in data set [14] was above 1000 µM throughout. Besides, the IC50 in data set [2] was determined as 692 µM. Moreover, the “Selectivity Index” value in data set [3] is given as below 0.7. In addition, in data set [6], the selectivity ratio is below 0.7. The inhibition in [10] worked out at 25%.

On to `CN(C)C(=S)Oc1ccccc1C(=O)Nc1ccccc1`, for which the minimum inhibitory concentration (MIC) in data set [1], in data set [4], in data set [5], in data set [7], in data set [8] and in [9] was above 1000 µM in each case. Besides, the MIC in data set [11], in [12], in data set [13] and in [14] was above 1000 µM in each case. Besides, the IC50 in data set [2] was above 500 µM. In addition, the inhibition in data set [10] worked out at 6%.

With `O=C(Nc1ccc(Cl)cc1)c1cc(Cl)ccc1OC(=O)N(c1ccccc1)c1ccccc1`, the minimal inhibitory concentration (MIC) in [1] came out at 250 µM (≈ 119 µg/mL); in [4] it was 125 µM (≈ 59.7 µg/mL); in data set [5], 32 µM (≈ 15.3 µg/mL); in data set [7], 125 µM (≈ 59.7 µg/mL); in [8], 250 µM (≈ 119 µg/mL); in data set [9] it was 62.5 µM (≈ 29.8 µg/mL). Besides, the MIC in [11] is 250 µM (≈ 119 µg/mL); in data set [12], 32 µM (≈ 15.3 µg/mL); in data set [13], 62.5 µM (≈ 29.8 µg/mL); in data set [14], 250 µM (≈ 119 µg/mL). Also, the half-maximal inhibitory concentration (IC50) in data set [2] was above 100 µM. The inhibition in data set [10] came out at 20%.

A word on the MIC: it is the lowest concentration found to suppress growth. For orientation: IC50 means the midpoint of a concentration-inhibition curve. A word on the inhibition: it is the percentage by which the read-out fell short of the control.
